ChEMBL document CHEMBL2010700, “The discovery of aminopyrazines as novel, potent Na(v)1.7 antagonists: hit-to-lead identification and SAR” (Bioorg Med Chem Lett, 2012)
Converted amounts (≈) assume the structure as drawn.

How the values were obtained:
[1] = system: Plasma; assay: Drug metabolism in rat plasma assessed as formation of mono-oxidized product at 10 uM after 3 hrs; type: ADME, cell-free
[2] = Solubility of the compound in simulated intestinal fluid; type: physicochemical
[3] = Solubility of the compound in phosphate buffered saline at pH 7.4; type: physicochemical
[4] = Solubility of the compound in 0.01 N HCl; type: physicochemical
[5] = Volume of distribution at steady state in Sprague-Dawley rat at 0.5 mg/kg, iv; type: ADME, organism-based; parameters: dose 0.5 mg/kg, route intravenous; conditions: in vivo, read-out: Vdss
[6] = Oral bioavailability in Sprague-Dawley rat at 2 mg/kg; type: ADME, organism-based; conditions: in vivo
In short: (§1)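 Male Sprague-Dawley rats given 2.0 mpk orally in 10 mL/kg of 30% hydroxypropyl-β-cyclodextrin adjusted to pH 2.2 with methanesulfonic acid.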

[7] = AUC (infinity) in Sprague-Dawley rat at 2 mg/kg, po; type: ADME, organism-based; parameters: dose 2 mg/kg, route oral, time infinity; conditions: plasma; in short: as §1
[8] = Cmax in Sprague-Dawley rat at 2 mg/kg, po; type: ADME, organism-based; parameters: dose 2 mg/kg, route oral; conditions: in vivo; in short: as §1

| Drug metabolism [1] | solubility [2] [µg/mL] | solubility [3] [µg/mL] | solubility [4] [µg/mL] | Vd [5] [L/kg] | bioavailability [6] [%] | AUC(0-inf) [7] [µM·h] | Cmax [8] [nM] | Structure (SMILES) |
| --- | --- | --- | --- | --- | --- | --- | --- | --- |
| Active | 7 (≈ 22.3 µM) | 1 (≈ 3.19 µM) | 6 (≈ 19.1 µM) |  |  |  |  | Nc1ncnc(Nc2ccc(Oc3ccc(Cl)cc3)cc2)n1 |
|  | 109 (≈ 301 µM) | 1 (≈ 2.76 µM) | 7 (≈ 19.3 µM) | 2.1 | 13 | 0.76 | 220 | Nc1cncc(Nc2ccc(Oc3ccc(OC(F)(F)F)cc3)cc2)n1 |
